Several values for one entry are separate records, joined by “and”; a condition that tells them apart may be missing. Identical values can stand only once.
Columns and labels:
[1] = system: R/R AML patients; settings: cited from earlier work
[2] = system: dogs; experiment: Pre-clinical toxicology study, daily oral gavage, dogs; format: in vivo; settings: daily oral gavage for 14 days to 3 months
[3] = system: human platelets; experiment: In vitro platelet aggregation assay in platelet rich plasma; format: cell-based
[4] = system: patients with R/R AML; experiment: Phase Ib dose-escalation trial of oral mivavotinib: safety, DLT, MTD/RP2D; format: in vivo, human
[5] = system: rats; experiment: Pre-clinical toxicology study, daily oral gavage, rats; format: in vivo; settings: daily oral gavage for 14 days to 3 months
[6] = target: T1, FLT3 (Homo sapiens, UniProt P36888); experiment: Plasma inhibitory activity; format: cell-based
T1 sequence (P36888 610-943 limits assumed): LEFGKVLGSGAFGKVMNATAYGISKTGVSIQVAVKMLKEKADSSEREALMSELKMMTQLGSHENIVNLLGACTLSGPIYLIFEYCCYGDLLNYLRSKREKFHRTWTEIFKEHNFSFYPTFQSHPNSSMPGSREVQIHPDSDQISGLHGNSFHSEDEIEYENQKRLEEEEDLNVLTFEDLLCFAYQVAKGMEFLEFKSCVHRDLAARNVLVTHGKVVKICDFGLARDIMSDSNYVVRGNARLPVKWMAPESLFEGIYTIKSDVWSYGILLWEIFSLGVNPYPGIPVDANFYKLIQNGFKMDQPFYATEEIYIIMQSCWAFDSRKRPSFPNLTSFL
In short: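 Steady-state trough plasma was drawn before dosing on Cycle 1 day 15. An FLT3-ITD-expressing AML cell line was incubated in this plasma. FLT3 phosphorylation was quantified against baseline plasma and reported as % of baseline. Drug level in the same sample was measured by mass spectrometry. Reference curve: normal donor plasma spiked with test compound, Molm-14 cells 1 h, immunoblot for pFLT3.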

[7] = system: FLT3 isoforms; settings: evaluation of additional kinases; cited from earlier work
[8] = Phase Ib trial: plasma pharmacokinetics; format: in vivo, human
[9] = system: lymphoma patients; settings: target SYK; cited from earlier work
[10] = system: patients with R/R AML; experiment: Phase Ib trial: response and antileukemic activity; format: in vivo, human
In short: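 Multicenter, open-label phase Ib dose escalation (3+3) of oral single agent given QD or BID in 28-day cycles until progression or unacceptable toxicity. Started at 60 mg QD with 20 mg increments. Response was judged by Revised IWG AML criteria, with modifications.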

## CCc1nc(C(N)=O)c(Nc2ccc(N3CCC(N4CCN(C)CC4)CC3)c(OC)c2)nc1NC1CCOCC1 [gilteritinib]
[1]
  median time to achieve best response: 48 days

## Cn1cc(-c2nc(N[C@@H]3CCCC[C@@H]3N)c(F)c3c2C(=O)NC3)cn1 [mivavotinib]
[2]
  dose at which GI mucosal hemorrhage was dose limiting: ≥ 10 mg/kg
  dose at which GI mucosal hemorrhage was present: ≥ 3 mg/kg
[3]
  effect on platelet aggregation caused by adenosine diphosphate: prevented aggregation
[3]; 1.07 µM mivavotinib
  effect on platelet aggregation caused by collagen: prevented aggregation
[3]; 0.107 mM mivavotinib
  inhibition of platelet aggregation: not observed
[3]; 10.7 mM mivavotinib, collagen (2 mg/mL)
  effect on platelet aggregation caused by collagen: prevented aggregation
[4]; 60 mg BID, 8 patients
  DLT: No episodes of DLT were observed
[4]; 3 patients, who received 80 mg BID
  drug-related SAE gastric hemorrhage: 7%
[4]; BID dosing regimen
  maximum tolerated dose (MTD), BID dosing regimen: 60 mg BID
[4]; QD dosing regimen
  recommended phase II dose (RP2D): 140 mg QD
[4]; QD dosing up to 160 mg QD, per protocol
  maximum tolerated dose (MTD), QD dosing regimen: not reached
[4]; after informed consent and ≤28 days after last dose
  on-study deaths: 26
[4]; all 43 patients
  patients with ≥1 TEAE assessed by the investigator as related to mivavotinib: 84%
[4]; all doses
  intracranial bleeding considered grade ≥3: 4 patients
  patients with GI tract bleeding considered grade ≥3: 7 patients
  patients with GI-related or central nervous system-related bleeding event leading to study discontinuation: 9 patients
  patients with bleeding involving the GI tract: Thirteen
  patients with intracranial bleeding: Seven
[4]; all patients
  patients who discontinued mivavotinib due to a TEAE: 67%
  patients with drug-related SAE: 28%
[4]; of 9 patients
  bleeding events leading to discontinuation considered related to mivavotinib: 5
[4]; of eleven patients with grade ≥3 bleeding events
  fatal grade ≥3 bleeding events: 2
[4]; range -1 to 262
  median day of occurrence of all bleeding events: 22 days
[5]
  dose at which GI mucosal hemorrhage was present: ≥ 30 mg/kg
[6]; 80 mg BID, trough plasma
  in vivo FLT3 inhibition by PIA, comparison of dose levels: most effective FLT3 inhibition
[6]; 140 mg QD or 60 mg BID
  consistent or sustained 90% FLT3 inhibition: neither selected RP2D, 140 mg QD or 60 mg BID, achieved a consistent or sustained 90% FLT3 inhibition
[6]; 140 mg QD, by Cycle 1 day 15, initial evidence
  FLT3 inhibition: at least 90%
[7]
  activity against FLT3 isoforms: 1.6 to 7.6 ng/mL
[8]; dose ranges studied, 60-160 mg QD or 60-80 mg BID
  dose proportionality of plasma exposure: generally dose proportional
[8]; human, plasma, oral, 140 mg
  Cmax: 574 ng/mL and 1.07 µM
[8]; human, plasma, po
  Tmax: 1 to 3 h
[9]
  dose identified for expansion: 100 mg QD
[10]; 13 patients with FLT3 mutations
  reduction in marrow blast percentage, range: 22.5-98.6%
[10]; 33 response-evaluable patients
  patients with PD: 5
  patients with clinical benefit despite PD: 4
  patients with stable disease: 19
[10]; 43 patients enrolled
  complete responses (4 with incomplete count recovery): 5
[10]; BID dosing
  patients with a ≥50% reduction in peripheral blast count from baseline: 9 of 12
[10]; QD dosing
  patients with a ≥50% reduction in peripheral blast count from baseline: 12 of 21
[10]; across all dose levels
  patients with a ≥50% reduction in peripheral blast count from baseline: 21 of 33
[10]; of 19 patients with FLT3 mutations treated at 120, 140, or 160 mg QD or BID
  objective responses with incomplete count recovery (CRi): 3

— publication PMC9973464 (Haematologica, 2022)
